Experimental data published in BindingDB's records for doi:10.1021/jm901214q (Abbott Laboratories, 2010).
pEC50: −log10 of the molar value.

Target: Cannabinoid receptor 2 (Homo sapiens, UniProt P34972)
Assay: Agonist activity at human recombinant CB2 receptor expressed in HEK293 cells coexpressing Galphaq/o5 assessed as calcium mobilization by FLIPR assay
Summary of the method: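 HEK cells stably coexpressing human CB2 and chimeric Gαq/o5 were seeded at 75 000 cells/well the day before and loaded with no-wash calcium dye. Mean ± SEM, ≥3 experiments in duplicate.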

Chain of Cannabinoid receptor 2 (P34972 whole entry): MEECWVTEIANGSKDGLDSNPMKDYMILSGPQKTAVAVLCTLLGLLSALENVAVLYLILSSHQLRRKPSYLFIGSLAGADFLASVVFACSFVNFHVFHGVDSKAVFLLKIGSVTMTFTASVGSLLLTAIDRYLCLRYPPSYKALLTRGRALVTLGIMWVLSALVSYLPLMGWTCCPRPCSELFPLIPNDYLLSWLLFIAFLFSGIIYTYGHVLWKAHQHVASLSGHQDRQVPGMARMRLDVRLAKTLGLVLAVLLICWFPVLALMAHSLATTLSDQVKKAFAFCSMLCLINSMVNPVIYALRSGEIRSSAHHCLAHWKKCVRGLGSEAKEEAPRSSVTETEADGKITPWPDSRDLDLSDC

## CN1CCCCC1Cn1cc(C(=O)c2cc([N+](=O)[O-])ccc2I)c2ccccc21 (stereo unspecified) [3-[(2-iodo-5-nitrophenyl)carbonyl]-1-[(1-methylpiperidin-2-yl)methyl]-1H-indole]
  pEC50: < 5.00
